Values belong to the molecule of their own block, whether it stands above or below them. Where a SMILES comes first, the peptide text is derived from it. [ ]: non-standard residue; d: D form. The star is where a group is joined. Leu(ol) = CC(C)C[C@H](N)CO; Boc = CC(C)(C)OC(=O)*
What was measured:
Renin [1] = biological target: T1, Renin (Homo sapiens, UniProt P00797); test: In vitro inhibitory activity was tested against purified human renal renin
T1 sequence (P00797 whole entry): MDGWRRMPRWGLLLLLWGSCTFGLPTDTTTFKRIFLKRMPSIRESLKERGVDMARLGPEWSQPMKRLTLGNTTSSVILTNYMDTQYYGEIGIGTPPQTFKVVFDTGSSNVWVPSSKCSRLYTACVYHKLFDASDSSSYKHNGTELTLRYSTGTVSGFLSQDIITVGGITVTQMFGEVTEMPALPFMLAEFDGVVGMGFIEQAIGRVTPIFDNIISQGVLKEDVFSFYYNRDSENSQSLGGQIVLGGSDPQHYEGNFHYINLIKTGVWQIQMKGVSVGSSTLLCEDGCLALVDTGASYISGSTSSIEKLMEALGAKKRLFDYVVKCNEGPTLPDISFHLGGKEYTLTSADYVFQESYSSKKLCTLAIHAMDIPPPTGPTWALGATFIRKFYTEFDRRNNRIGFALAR

Cathepsin D (Bos taurus) = biological target: T2, Cathepsin D (Bos taurus) (UniProt P80209); test: In vitro Inhibitory activity against Bovine cathepsin D at 10e-5 (M)
T2 sequence (whole entry): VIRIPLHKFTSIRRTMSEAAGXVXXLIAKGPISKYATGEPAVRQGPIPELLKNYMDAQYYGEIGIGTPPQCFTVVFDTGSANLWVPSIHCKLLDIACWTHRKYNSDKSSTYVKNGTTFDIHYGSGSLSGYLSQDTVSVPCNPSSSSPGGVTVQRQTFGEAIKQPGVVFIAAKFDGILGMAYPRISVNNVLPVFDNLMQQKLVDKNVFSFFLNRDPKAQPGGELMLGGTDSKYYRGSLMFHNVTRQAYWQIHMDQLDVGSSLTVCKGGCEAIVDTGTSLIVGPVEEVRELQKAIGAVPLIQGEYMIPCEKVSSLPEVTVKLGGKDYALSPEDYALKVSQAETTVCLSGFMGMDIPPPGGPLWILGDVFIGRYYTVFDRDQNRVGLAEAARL
Method in brief: (§1)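 Assayed against purified porcine pepsin or bovine cathepsin D by a method described previously. Results given as percent inhibition at 10^-5 M.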

Pepsin A (Sus scrofa) = Pepsin A (Sus scrofa) (UniProt P00791); test: In vitro Inhibitory activity against porcine Pepsin at 10e-5 (M); method in brief: as §1
Renin (Homo sapiens) [2] = biological target: T3, Renin (Homo sapiens) (UniProt P00797); test: In vitro inhibitory activity against renin at 10e-5 M
T3 sequence (whole entry): T1 sequence (P00797 whole entry)

Pepsin A (Homo sapiens) = Pepsin A (Homo sapiens) (UniProt P0DJD9); test: In vitro inhibitory activity against Human pepsin at 10e-5 M
Method in brief: (§2)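 Human gastricsin and pepsin isolated from gastric juice by IRC-50 ion exchange with pH elution. Hemoglobin substrate; gastricsin run at pH 3.1, pepsin at pH 2.0. After trichloroacetic acid precipitation, supernatant absorbance read at 280 nm. Results given as percent inhibition at 10^-5 M.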

[3] = biological target: T4, Gastricsin (Homo sapiens) (UniProt P20142); test: In vitro Inhibitory activity against human Gastricsin at 10e-5 (M); method in brief: as §2
T4 sequence (whole entry): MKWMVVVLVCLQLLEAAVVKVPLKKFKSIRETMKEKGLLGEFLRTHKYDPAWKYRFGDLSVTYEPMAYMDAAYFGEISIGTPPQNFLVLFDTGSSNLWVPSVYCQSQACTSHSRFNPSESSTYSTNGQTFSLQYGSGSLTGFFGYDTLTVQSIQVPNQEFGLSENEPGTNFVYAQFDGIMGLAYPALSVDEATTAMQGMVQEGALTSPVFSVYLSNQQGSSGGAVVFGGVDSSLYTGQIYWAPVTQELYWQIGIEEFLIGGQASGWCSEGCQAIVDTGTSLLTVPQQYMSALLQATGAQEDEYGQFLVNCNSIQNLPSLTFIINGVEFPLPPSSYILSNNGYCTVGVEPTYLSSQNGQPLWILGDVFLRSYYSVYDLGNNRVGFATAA

Renin (Homo sapiens) [4] = biological target: T3, Renin (Homo sapiens); test: In vitro Inhibitory activity against Renin at 10e-9 (M)
Method in brief: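 Purified human renin, procedure as reported earlier. Results given as percent inhibition at 10^-9 M.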

Renin [5] = biological target: T1, Renin; test: In vitro inhibitory activity against renin
Renin (Homo sapiens) [6] = biological target: T3, Renin (Homo sapiens); test: In vitro inhibitory activity against renin at 10e-6 (M)

Sequence of Pepsin A (Homo sapiens) (P0DJD9 whole entry, looked up): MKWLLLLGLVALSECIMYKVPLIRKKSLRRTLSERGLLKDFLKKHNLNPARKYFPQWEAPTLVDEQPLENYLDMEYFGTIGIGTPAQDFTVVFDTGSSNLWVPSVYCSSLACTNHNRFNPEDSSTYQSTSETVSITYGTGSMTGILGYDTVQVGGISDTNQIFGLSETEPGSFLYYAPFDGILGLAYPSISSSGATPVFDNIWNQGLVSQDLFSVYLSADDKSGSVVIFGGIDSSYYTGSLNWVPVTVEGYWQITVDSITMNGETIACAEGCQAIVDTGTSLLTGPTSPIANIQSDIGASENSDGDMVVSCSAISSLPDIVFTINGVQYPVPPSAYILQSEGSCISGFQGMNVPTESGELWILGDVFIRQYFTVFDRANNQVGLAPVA
Sequence of Pepsin A (Sus scrofa) (P00791 whole entry, looked up): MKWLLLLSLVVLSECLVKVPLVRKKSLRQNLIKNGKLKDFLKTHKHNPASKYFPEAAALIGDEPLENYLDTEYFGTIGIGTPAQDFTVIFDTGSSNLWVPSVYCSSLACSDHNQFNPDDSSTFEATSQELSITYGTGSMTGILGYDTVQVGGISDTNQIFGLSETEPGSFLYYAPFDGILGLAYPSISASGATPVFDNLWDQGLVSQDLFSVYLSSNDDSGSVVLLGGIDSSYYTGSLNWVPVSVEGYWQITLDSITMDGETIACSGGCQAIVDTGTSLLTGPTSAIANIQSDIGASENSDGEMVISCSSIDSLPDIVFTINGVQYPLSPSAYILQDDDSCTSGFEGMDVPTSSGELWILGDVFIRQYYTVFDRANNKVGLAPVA

SMILES: CCOC(=O)N[C@@H](Cc1ccc(I)cc1)C(=O)N[C@@H](CC(C)C)C(=O)N[C@@H](CC1CCCCC1)[C@@H](O)[C@@H](O)CC(C)C
IC50 (Renin [1]): 2.5 nM

SMILES: CC(C)C[C@H](NC(=O)[C@H](C)NC(=O)[C@H](Cc1ccccc1)NC(=O)OC(C)(C)C)[C@@H](O)CCO
inhibition (Renin (Homo sapiens) [2]): 13%

SMILES: CC(C)C[C@@H](CCO)NC(=O)[C@H](C)NC(=O)[C@H](Cc1ccccc1)NC(=O)OC(C)(C)C
inhibition (Renin (Homo sapiens) [2]): 0%

SMILES: CC(C)C[C@H](O)[C@H](O)[C@H](CC1CCCCC1)NC(=O)[C@H](Cc1ccccc1)NC(=O)[C@H](Cc1ccccc1)NC(=O)OC(C)(C)C
inhibition (Cathepsin D (Bos taurus)): 0% | inhibition (Pepsin A (Sus scrofa)): 10%

SMILES: CC(C)C[C@H](NC(=O)[C@H](C)NC(=O)[C@H](Cc1ccccc1)NC(=O)OC(C)(C)C)[C@@H](O)CO
IC50 (Renin [5]): 4000 nM | inhibition (Renin (Homo sapiens) [2]): 65%

SMILES: CC(C)CC[C@H](O)[C@H](CC(C)C)NC(=O)[C@H](Cc1c[nH]cn1)NC(=O)[C@H](Cc1ccccc1)NC(=O)OC(C)(C)C
IC50 (Renin [1]): 1500 nM

SMILES: C[C@H](NC(=O)[C@H](Cc1ccccc1)NC(=O)OC(C)(C)C)C(=O)N[C@H](CO)CC1CCCCC1
IC50 (Renin [5]): 4000 nM | inhibition (Renin (Homo sapiens) [2]): 73%

SMILES: CC(C)C[C@@H](CO)NC(=O)[C@H](C)NC(=O)[C@H](Cc1ccccc1)NC(=O)OC(C)(C)C (Boc-Phe-Ala-[Leu(ol)])
inhibition (Renin (Homo sapiens) [2]): 9%

SMILES: CC(C)CC[C@H](O)[C@H](CC1CCCCC1)NC(=O)[C@H](C)NC(=O)[C@H](Cc1ccccc1)NC(=O)OC(C)(C)C
IC50 (Renin [5]): 200 nM | inhibition (Renin (Homo sapiens) [6]): 94% | inhibition (Renin (Homo sapiens) [2]): 100%

SMILES: CC(C)CN[C@@H](Cc1ccccc1)C(=O)N[C@@H](Cc1c[nH]cn1)C(=O)N[C@@H](CC1CCCCC1)[C@@H](O)[C@@H](O)CC(C)C
IC50 (Renin [1]): 0.3 nM

Results, then the molecule that gave them:

IC50 (Renin [1]): 200 nM
SMILES: CC(C)C[C@H](O)[C@H](O)[C@H](CC1CCCCC1)NC(=O)[C@H](Cc1c[nH]cn1)NC(=O)[C@H](C)NC(=O)OC(C)(C)C

inhibition (Cathepsin D (Bos taurus)): 0% | inhibition (Pepsin A (Sus scrofa)): 0%
SMILES: CC(C)C[C@H](O)[C@H](O)[C@H](CC1CCCCC1)NC(=O)[C@H](Cc1c[nH]cn1)NC(=O)[C@H](Cc1cccc2ccccc12)NC(=O)OC(C)(C)C

inhibition (Cathepsin D (Bos taurus)): 0% | inhibition (Pepsin A (Homo sapiens)): 0% | IC50 (Renin [1]): 2 nM | inhibition [3]: 0% | inhibition (Pepsin A (Sus scrofa)): 0% | inhibition (Renin (Homo sapiens) [4]): 3%
SMILES: CCOC(=O)N[C@@H](CC(C)C)C(=O)N[C@@H](Cc1c[nH]cn1)C(=O)N[C@@H](CC1CCCCC1)[C@@H](O)[C@@H](O)CC(C)C

IC50 (Renin [1]): 1 nM
SMILES: CC(C)C[C@H](O)[C@H](O)[C@H](CC1CCCCC1)NC(=O)[C@H](Cc1c[nH]cn1)NC(=O)[C@H](Cc1ccccc1)NC(=O)CC(C)(C)C

IC50 (Renin [1]): 55 nM
SMILES: CC(C)C[C@H](O)[C@H](O)[C@H](CC1CCCCC1)NC(=O)[C@H](Cc1c[nH]cn1)NC(=O)[C@H](CC1C=NC=N1)NC(=O)OC(C)(C)C (some centres not stated)

inhibition (Cathepsin D (Bos taurus)): 0% | inhibition (Pepsin A (Homo sapiens)): 0% | inhibition [3]: 0% | inhibition (Pepsin A (Sus scrofa)): 0%
SMILES: CC(C)C[C@H](NC(=O)OC(C)(C)C)C(=O)N[C@@H](Cc1c[nH]cn1)C(=O)N[C@@H](CC1CCCCC1)[C@@H](O)[C@@H](O)CC(C)C

IC50 (Renin [1]): 0.5 nM
SMILES: CC(C)C[C@H](NC(=O)[C@H](Cc1ccccc1)NC(=O)OC(C)(C)C)C(=O)N[C@@H](CC1CCCCC1)[C@@H](O)[C@@H](O)CC(C)C

IC50 (Renin [1]): 1 nM
SMILES: CC(C)COC(=O)N[C@@H](Cc1ccccc1)C(=O)N[C@@H](Cc1c[nH]cn1)C(=O)N[C@@H](CC1CCCCC1)[C@@H](O)[C@@H](O)CC(C)C

IC50 (Renin [1]): 1 nM
SMILES: CC(C)C[C@H](O)[C@H](O)[C@H](CC1CCCCC1)NC(=O)[C@H](Cn1cccn1)NC(=O)[C@H](Cc1ccccc1)NC(=O)OC(C)(C)C

inhibition (Cathepsin D (Bos taurus)): 0% | inhibition (Pepsin A (Homo sapiens)): 0% | inhibition [3]: 0% | inhibition (Pepsin A (Sus scrofa)): 0%
SMILES: CC(C)C[C@H](O)[C@H](O)[C@H](CC1CCCCC1)NC(=O)[C@H](C)NC(=O)[C@H](Cc1ccccc1)NC(=O)OC(C)(C)C

From ChEMBL document CHEMBL1124242, “Renin inhibitors. Dipeptide analogues of angiotensinogen utilizing a dihydroxyethylene transition-state mimic at the scissile bond to impart greater inhibitory potency” (J Med Chem, 1988)
